# In the library only some 2.5% were active in any assay of this set; here they are far more common.
# SENP1 inh: SENP1 (human) catalytic domain inhibition; Q9P0U3; recombinant SENP1 catalytic domain, CyPet-SUMO1-YPet FRET cleavage; inhibition, % at 10 µM; 0.21% of 360,000 active;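 active = inhibition at least 30% at 10 µM, raw YFP signal under a set limit, fluorescence ratio 0.5 to 1.5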;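 also: 0% = enzyme with DMSO and 100% = no enzyme wells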
#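 Assay system – human recombinant His6-tagged SENP1 catalytic domain enzyme · Input – SENP1 enzyme, 20 pM final · Buffer or medium – Tris pH 8 buffer plus EDTA, NaCl, BME, BSA, NP40, catalase · Schedule – 50 min reaction at room temperature · Technique – FRET read of cyan and yellow fluorescence · Control set – no-enzyme wells low, DMSO-plus-enzyme wells high control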
# SENP8 block-1: SENP8 (human) protease inhibition; recombinant SENP8, Nedd8 substrate fluorescence; inhibition, % at 20 µM; AID 602440; Q96LD8; 0.64% of 360,000 active; in the data active = inhibition mostly above about 40%, no sharp cut-off; inactive = mostly below about 27%
# Target sequence (Q96LD8 whole entry, looked up): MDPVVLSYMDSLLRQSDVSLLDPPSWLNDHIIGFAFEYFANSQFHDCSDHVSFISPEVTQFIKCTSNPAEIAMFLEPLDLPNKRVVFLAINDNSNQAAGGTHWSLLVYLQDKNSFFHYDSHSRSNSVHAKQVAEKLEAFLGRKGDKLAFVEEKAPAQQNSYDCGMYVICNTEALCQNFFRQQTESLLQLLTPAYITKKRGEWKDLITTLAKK
# SENP7 inh: blocks the human protease SENP7; Q9BQF6; recombinant SENP7, Z-RLRGG-aminoluciferin luminescence, 40 min; inhibition, % at 5 µM; 1.5% of 330,000 active; AID 434973;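 active = inhibition above about 50% at the single test dose, limit read from the data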;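 also: plate controls were DMSO with enzyme for no effect and no enzyme buffer wells for full effect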
# SENP6 inh: SENP6 protease inhibition; Q9GZR1; Recombinant SENP6 catalytic domain, aminoluciferin luminescence; inhibition, % at 10 µM; 1.8% of 330,000 active; AID 2599;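 active = inhibition above about 50% at the single tested dose, limit read from the data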;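 also: plate controls were DMSO wells with enzyme for no effect and DMSO wells lacking enzyme for full effect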
# Target sequence (Q9GZR1 628-1112 limits assumed): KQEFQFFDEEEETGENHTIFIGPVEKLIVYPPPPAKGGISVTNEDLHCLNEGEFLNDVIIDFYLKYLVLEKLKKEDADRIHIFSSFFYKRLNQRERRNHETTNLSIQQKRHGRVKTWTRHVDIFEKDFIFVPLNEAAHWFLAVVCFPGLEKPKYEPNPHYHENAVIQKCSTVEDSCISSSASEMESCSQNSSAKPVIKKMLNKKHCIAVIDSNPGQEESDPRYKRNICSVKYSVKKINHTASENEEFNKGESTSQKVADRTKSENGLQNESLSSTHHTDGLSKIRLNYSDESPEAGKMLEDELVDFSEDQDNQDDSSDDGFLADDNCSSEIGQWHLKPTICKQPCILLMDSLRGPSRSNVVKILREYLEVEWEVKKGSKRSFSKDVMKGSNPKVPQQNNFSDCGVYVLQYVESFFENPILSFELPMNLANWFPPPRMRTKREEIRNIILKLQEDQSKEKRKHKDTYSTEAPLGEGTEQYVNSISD
# SENP8 block-2: inhibitors of human SENP8 protease; Q96LD8; purified SENP8, Z-RLRGG-aminoluciferin cleavage, luminescence; inhibition, % at 10 µM; 1.2% of 330,000 active; in the data active = inhibition above about 50%
# SENP8 conf: confirmation of human SENP8 protease inhibitors; AID 488912; shares compounds with SENP7 inh; 40% of 6,200 active; inhibition, % at 12.5 µM; Recombinant SENP8, Z-RLRGG-aminoluciferin luminescence, 60 min;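 active = mean inhibition across replicates above about 50%, limit read from the data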
# SENP6 confirm: human SENP6 inhibition, confirmed | recombinant SENP6, Z-RLRGG-aminoluciferin luminescence | 58% of 6,200 active | shares compounds with SENP7 inh | inhibition, % at 12.5 µM
# SENP7 conf: human SENP7 inhibition, confirmed; 69% of 6,200 active; shares compounds with SENP7 inh; recombinant SENP7, Z-RLRGG-aminoluciferin luminescence, 40 min; inhibition, % at 12.5 µM
# Casp3 SENP sel: selectivity test for SENP inhibitors: human caspase-3 inhibition | shares compounds with SENP7 inh | purified caspase-3, Z-DEVD-aminoluciferin luminescence, 60 min | inhibition, % at 12.5 µM | 60% of 6,200 active | AID 488918;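 active = mean inhibition above about 50%, limit read from the data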;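 also: plate controls were enzyme with DMSO for no effect and wells without caspase-3 for full effect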
# Luc interf: counter-screen for SENP inhibitors: luminescence interference. shares compounds with SENP7 inh. Pre-incubated SENP8/Z-RLRGG-aminoluciferin, luciferase luminescence interference. inhibition, % at 12.5 µM. 39% of 6,200 active. AID 488919;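 active = mean inhibition above about 50% when retested at one dose, limit read from the data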;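 also: plate controls were DMSO wells with completed reaction for no effect and substrate without enzyme for full effect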
# The depositor's hits bear a star; / = no result given.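 The calls were made as follows, unless noted: active = mean inhibition above about 50% in the one-dose retest (limit read from the data); inactive = the rest.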
SMILES,SENP1 inh,SENP8 block-1,SENP7 inh,SENP6 inh,SENP8 block-2,SENP8 conf,SENP6 confirm,SENP7 conf,Casp3 SENP sel,Luc interf
COc1ccc(NC(=O)CN(C)C2=NS(=O)(=O)c3ccccc32)cc1Cl,2.7,13.5,3.7,5.4,-5.4,/,/,/,/,/
Cc1cccc(/C(N)=N/OC(=O)c2ccc3c(c2)OCO3)c1,3.0,6.7,99.6*,97.8*,96.8*,99.6*,100.5*,103.3*,98.3*,98.6*
O=C1CCC/C=C/C[C@H](CC(=O)N(CCO)Cc2ccccc2)C(=O)N[C@@H](Cc2ccccc2)CO1,-0.3,9.9,-3.7,-18.1,1.4,/,/,/,/,/
O=C(CN1C(=O)CSc2ccc(S(=O)(=O)N3CCOCC3)cc21)NCc1ccc(Cl)cc1,0.0,8.0,1.5,-6.6,-0.4,/,/,/,/,/
O=C1COc2ccc(OCc3ccc(F)cc3)cc21,-4.1,11.6,63.6*,71.2*,48.0,68.0*,67.3*,89.2*,76.2*,50.0*
CCOc1ccc(N/C=C/C(=O)c2ccccc2)c([N+](=O)[O-])c1,8.1,34.5,100.9*,97.5*,96.9*,93.6*,95.3*,79.6*,96.9*,13.2
CC(C)(C)c1ccc(/C=C/C(=O)Nc2cccnc2)cc1,-0.9,18.0,82.7*,85.0*,75.8*,10.4,80.4*,95.3*,58.6*,54.6*
CC(=O)Nc1nc2ccc(-c3nc4ccccc4o3)cc2s1,-55.9,-495.1,64.3*,-2.2,24.1,20.4,16.4,19.9,11.7,-2.6
CCc1c(C)c2cc(Cl)c(O)c(CN3CCCC3)c2oc1=O,-71.2,-278.0,-3.9,-4.0,-4.1,/,/,/,/,/
O=[N+]([O-])c1ccc2nc(-c3ccccc3)n(OCc3ccc(Cl)cc3)c2c1,3.7,15.2,84.3*,86.3*,65.6*,11.3,10.6,11.4,10.9,0.2
Cc1ccc(NC(=O)c2ccc(OCC3CCCO3)cc2)c(C)c1 (stereo not drawn),2.9,11.3,6.0,-14.0,-3.6,/,/,/,/,/
N/C(=N\OC(=O)Cc1ccccc1[N+](=O)[O-])c1ccccn1,6.9,6.3,-2.7,0.2,1.8,/,/,/,/,/
CCc1nc2ccc(C(=O)N(CC)CCN(C)C)cn2c1N(CC)C(=O)NCCc1ccccc1,2.4,8.6,/,/,/,/,/,/,/,/
Cc1noc(C)c1COc1cccc(C(=O)Nc2ccc(OCc3ccccc3)cc2)c1,-0.3,25.8,34.1,57.1*,16.1,9.2,6.9,3.5,3.9,-5.9
Cc1ccc2oc(C(=O)NCCCN3CCOCC3)c(C)c2c1,0.9,-0.5,3.3,-0.5,-5.7,/,/,/,/,/
COc1ccc(-c2c(C(F)(F)F)[nH]n3c(=O)cc(-c4ccccc4)nc23)cc1,-52.4,-419.3,7.7,-5.7,-6.4,/,/,/,/,/
O=C(NNC(=S)Nc1ccccc1Cl)c1ccccc1Cl,-0.5,8.4,49.9,73.1*,73.7*,40.1,28.0,18.3,9.7,12.6
CCN(CC)c1ccc(/C=N/NC(=O)c2ccoc2C)cc1,-19.6,-437.4,100.6*,97.2*,95.0*,97.4*,99.6*,103.1*,98.2*,82.7*
Cc1ccc(NC(=O)CSc2nnc(NC(=O)c3ccco3)s2)cc1,0.8,-23.5,11.4,14.0,-0.5,/,/,/,/,/
NC(c1ccccc1)c1csc(NC(=O)NCC2CCCCC2)n1 (stereo not drawn),1.8,16.7,/,/,/,/,/,/,/,/
COC/C=C/C1=CC2=CC(=O)C(C)(OC(=O)c3cnc4ccccc4n3)C(=O)C2=CN1Cc1ccc(OC)cc1 (stereo not drawn),-25.5,36.7,5.7,16.0,3.0,/,/,/,/,/
CCOc1ccc(C(=O)Nc2nc(C)c(C(=O)OC)s2)cc1,-3.3,-112.8,91.9*,53.7*,43.5,31.4,30.4,36.3,49.8,12.4
COc1cc(/C=C2\SC(=S)N(N3CCOCC3)C2=O)cc(OC)c1OC,4.1,31.9,-10.0,-26.4,2.9,/,/,/,/,/
Cc1csc(NC(=O)c2cc3c(s2)CCCC3)n1,-5.3,-105.7,93.5*,95.5*,88.5*,95.2*,96.3*,101.2*,88.1*,86.3*
COc1ccccc1-c1csc(C(NC(C)=O)c2ccccc2)n1 (stereo not drawn),-2.3,7.5,/,/,/,/,/,/,/,/
SMILES,SENP1 inh,SENP8 block-1,SENP7 inh,SENP6 inh,SENP8 block-2,SENP8 conf,SENP6 confirm,SENP7 conf,Casp3 SENP sel,Luc interf
COc1cccc(N=Cc2c(O)c3ccccc3oc2=O)c1,-5.7,-311.3,27.1,62.3*,8.9,17.7,22.3,75.9*,14.9,13.4
Clc1ccc(C=NN2CCCCCC2)cc1Cl,-0.2,-0.2,/,/,/,/,/,/,/,/
CCOc1cc(/C=N/NC(=O)c2ccccn2)ccc1OC(=O)c1cccs1,2.0,-22.2,7.0,-0.5,4.4,/,/,/,/,/
COc1ccc(C(=O)/C(C#N)=N/Nc2cccc([N+](=O)[O-])c2)cc1,3.7,15.4,/,/,/,/,/,/,/,/
Cn1c(=O)c2c(nc(Cl)n2CC(=O)NC2(C#N)CCCCC2)n(C)c1=O,0.3,11.7,-7.7,-5.1,-4.3,/,/,/,/,/
COC1=CC(=O)C=C(OC)C1(O)CC(C)=O,-2.9,29.8,/,/,/,/,/,/,/,/
Cc1ccc(S(=O)(=O)N2CCCC2CNC(=O)C(=O)NCc2ccc3c(c2)OCO3)cc1 (stereo not drawn),1.0,-17.2,/,/,/,/,/,/,/,/
CSc1nnc(NC(=O)c2ccc3c(c2)OCO3)s1,-0.2,-109.4,96.9*,96.4*,89.8*,29.7,37.8,64.5*,51.2*,11.6
CCOC(=O)c1cc(C(=O)Nc2cccc(C)c2)nn1C,2.6,6.6,59.3*,39.7,30.6,46.4,43.0,78.5*,72.4*,58.1*
C/C(=N\OC(=O)c1ccc(C)cc1)c1sc(C)nc1C,7.0,15.8,77.3*,78.9*,62.4*,12.1,72.8*,92.5*,78.6*,57.2*
C=CCc1cccc(/C=N/NC(=O)CNc2cccc3ccccc23)c1O,-1.5,-215.7,31.4,71.6*,33.7,7.3,7.2,17.7,12.8,9.5
Cc1ccc(S(=O)(=O)N[C@@H](C)C(=O)N2CCC(C(=O)N[C@@H](Cc3ccccc3)C(=O)O)CC2)cc1,-0.3,8.3,-6.3,-1.5,-13.3,/,/,/,/,/
Nn1c(SCc2ccccc2)nc2c(cnn2-c2ccccc2)c1=O,1.2,8.9,43.3,62.0*,21.7,23.4,14.5,63.8*,31.9,17.1
Cc1nc(Nc2ccc(C(=O)O)cc2)sc1-c1ccccc1,-0.3,-400.2,100.0*,94.8*,95.9*,71.8*,91.9*,67.1*,18.2,6.0
COc1ccc(N=Nc2ccc3ccccc3c2)c(O)c1,6.5,27.3,97.6*,98.1*,19.2,43.2,39.7,26.1,40.6,-0.9
